Laboratory results reported in ChEMBL document CHEMBL1671716, “Antimicrobial susceptibility patterns for recent clinical isolates of anaerobic bacteria in South Korea” (2010).
Converted amounts (≈) assume the structure as drawn.

What was measured:
[1] = test system: Prevotella intermedia; experiment: Antimicrobial activity against Prevotella intermedia after 48 hrs by agar dilution method; type: functional
Method in brief: (§1)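 CLSI agar dilution (M11-A7); inoculum 10^5 CFU applied by replicator; plates incubated anaerobically 48 h at 37°C. For piperacillin-tazobactam, tazobactam held constant at 4 μg/ml.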

[2] = test system: Bacteroides fragilis; experiment: Antimicrobial activity against Bacteroides fragilis after 48 hrs by agar dilution method; type: functional
Method in brief: (§2)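 MICs on clinical anaerobe isolates by the CLSI agar dilution method. Inoculum of 10^5 CFU applied with a Steers replicator. Plates incubated 48 h at 37°C in an anaerobic chamber.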

[3] = test system: Schaalia meyeri; experiment: Antimicrobial activity against Actinomyces meyeri after 48 hrs by agar dilution method; type: functional; method in brief: as §2
[4] = test system: Finegoldia magna; experiment: Antimicrobial activity against Finegoldia magna assessed as percent susceptible isolates after 48 hrs by agar dilution method; type: functional; method in brief: as §1
[5] = test system: Peptoniphilus asaccharolyticus; experiment: Antimicrobial activity against Peptoniphilus asaccharolyticus assessed as percent susceptible isolates after 48 hrs by agar dilution method; type: functional; method in brief: as §1
[6] = test system: Bacteroides caccae; experiment: Antimicrobial activity against Bacteroides caccae assessed as percent susceptible isolates after 48 hrs by agar dilution method; type: functional
[7] = test system: Bifidobacterium adolescentis; experiment: Antimicrobial activity against Bifidobacterium adolescentis after 48 hrs by agar dilution method; type: functional; method in brief: as §2
[8] = test system: Anaerococcus prevotii; experiment: Antimicrobial activity against Anaerococcus prevotii assessed as percent susceptible isolates after 48 hrs by agar dilution method; type: functional
[9] = test system: Schaalia odontolytica; experiment: Antimicrobial activity against Actinomyces odontolyticus assessed as percent resistant isolates after 48 hrs by agar dilution method; type: functional
Method in brief: (§3)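 CLSI agar dilution on recent Korean clinical anaerobe isolates. Inoculum 10^5 CFU per spot by replicator. Plates incubated in an anaerobic chamber at 37°C for 48 h. For piperacillin plus tazobactam, tazobactam was held constant at 4 μg/ml. Resistance and susceptibility rates derived from MICs.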

[10] = test system: Bifidobacterium sp.; experiment: Antimicrobial activity against Bifidobacterium sp. after 48 hrs by agar dilution method; type: functional; method in brief: as §2
[11] = test system: Bifidobacterium adolescentis; experiment: Antimicrobial activity against Bifidobacterium adolescentis assessed as percent resistant isolates after 48 hrs by agar dilution method; type: functional; method in brief: as §3
[12] = test system: Hoylesella oralis; experiment: Antimicrobial activity against Prevotella oralis assessed as percent susceptible isolates after 48 hrs by agar dilution method; type: functional
Method in brief: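 CLSI agar dilution MIC testing of clinical isolates. 10^5 CFU spotted by replicator, plates incubated 48 h at 37°C in an anaerobic chamber. Susceptibility rates derived from the MICs.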

[13] = test system: Prevotella bivia; experiment: Antimicrobial activity against Prevotella bivia after 48 hrs by agar dilution method; type: functional; method in brief: as §1
[14] = test system: Actinomyces israelii; experiment: Antimicrobial activity against Actinomyces israelii assessed as percent resistant isolates after 48 hrs by agar dilution method; type: functional; method in brief: as §3
[15] = test system: Actinomyces israelii; experiment: Antimicrobial activity against Actinomyces israelii after 48 hrs by agar dilution method; type: functional; method in brief: as §2
[16] = test system: Parabacteroides distasonis; experiment: Antimicrobial activity against Bacteroides distasonis assessed as percent susceptible isolates after 48 hrs by agar dilution method; type: functional
[17] = test system: Finegoldia magna; experiment: Antimicrobial activity against Finegoldia magna assessed as percent resistant isolates after 48 hrs by agar dilution method; type: functional; method in brief: as §3
[18] = test system: Eubacterium sp.; experiment: Antimicrobial activity against Eubacterium sp. assessed as percent susceptible isolates after 48 hrs by agar dilution method; type: functional; method in brief: as §1
[19] = test system: Bacteroides caccae; experiment: Antimicrobial activity against Bacteroides caccae after 48 hrs by agar dilution method; type: functional; method in brief: as §2
[20] = test system: Parabacteroides distasonis; experiment: Antimicrobial activity against Bacteroides distasonis assessed as percent resistant isolates after 48 hrs by agar dilution method; type: functional; method in brief: as §3
[21] = test system: Phocaeicola vulgatus; experiment: Antimicrobial activity against Bacteroides vulgatus assessed as percent susceptible isolates after 48 hrs by agar dilution method; type: functional
[22] = test system: Clostridioides difficile; experiment: Antimicrobial activity against Clostridium difficile assessed as percent resistant isolates after 48 hrs by agar dilution method; type: functional
[23] = test system: Bifidobacterium sp.; experiment: Antimicrobial activity against Bifidobacterium sp. assessed as percent resistant isolates after 48 hrs by agar dilution method; type: functional; method in brief: as §3
[24] = test system: Bifidobacterium sp.; experiment: Antimicrobial activity against Bifidobacterium sp. assessed as percent susceptible isolates after 48 hrs by agar dilution method; type: functional; method in brief: as §1
[25] = test system: Eubacterium sp.; experiment: Antimicrobial activity against Eubacterium sp. assessed as percent resistant isolates after 48 hrs by agar dilution method; type: functional; method in brief: as §3
[26] = test system: Finegoldia magna; experiment: Antimicrobial activity against Finegoldia magna after 48 hrs by agar dilution method; type: functional; method in brief: as §1
[27] = test system: Fusobacterium necrogenes; experiment: Antimicrobial activity against Fusobacterium necrogenes after 48 hrs by agar dilution method; type: functional; method in brief: as §1
[28] = test system: Bacteroides ovatus; experiment: Antimicrobial activity against Bacteroides ovatus assessed as percent resistant isolates after 48 hrs by agar dilution method; type: functional; method in brief: as §3
[29] = test system: Prevotella buccae; experiment: Antimicrobial activity against Prevotella buccae assessed as percent susceptible isolates after 48 hrs by agar dilution method; type: functional, Segatella buccae; method in brief: as §1
[30] = test system: Actinomyces naeslundii; experiment: Antimicrobial activity against Actinomyces naeslundii assessed as percent resistant isolates after 48 hrs by agar dilution method; type: functional; method in brief: as §3
[31] = test system: Bifidobacterium adolescentis; experiment: Antimicrobial activity against Bifidobacterium adolescentis assessed as percent susceptible isolates after 48 hrs by agar dilution method; type: functional
[32] = test system: Actinomyces naeslundii; experiment: Antimicrobial activity against Actinomyces naeslundii after 48 hrs by agar dilution method; type: functional; method in brief: as §2
[33] = test system: Anaerococcus prevotii; experiment: Antimicrobial activity against Anaerococcus prevotii assessed as percent resistant isolates after 48 hrs by agar dilution method; type: functional; method in brief: as §3
[34] = test system: Bacteroides fragilis; experiment: Antimicrobial activity against Bacteroides fragilis assessed as percent susceptible isolates after 48 hrs by agar dilution method; type: functional
[35] = test system: Phocaeicola vulgatus; experiment: Antimicrobial activity against Bacteroides vulgatus assessed as percent resistant isolates after 48 hrs by agar dilution method; type: functional; method in brief: as §3
[36] = test system: Phocaeicola vulgatus; experiment: Antimicrobial activity against Bacteroides vulgatus after 48 hrs by agar dilution method; type: functional; method in brief: as §2
[37] = test system: Parvimonas micra; experiment: Antimicrobial activity against Peptostreptococcus micros after 48 hrs by agar dilution method; type: functional; method in brief: as §1
[38] = test system: Prevotella intermedia; experiment: Antimicrobial activity against Prevotella intermedia assessed as percent resistant isolates after 48 hrs by agar dilution method; type: functional; method in brief: as §3
[39] = test system: Peptostreptococcus anaerobius; experiment: Antimicrobial activity against Peptostreptococcus anaerobius assessed as percent susceptible isolates after 48 hrs by agar dilution method; type: functional; method in brief: as §3
[40] = test system: Anaerococcus prevotii; experiment: Antimicrobial activity against Anaerococcus prevotii after 48 hrs by agar dilution method; type: functional; method in brief: as §2
[41] = test system: Peptostreptococcus anaerobius; experiment: Antimicrobial activity against Peptostreptococcus anaerobius after 48 hrs by agar dilution method; type: functional; method in brief: as §1
[42] = test system: Schaalia odontolytica; experiment: Antimicrobial activity against Actinomyces odontolyticus after 48 hrs by agar dilution method; type: functional; method in brief: as §2
[43] = test system: Clostridioides difficile; experiment: Antimicrobial activity against Clostridium difficile assessed as percent susceptible isolates after 48 hrs by agar dilution method; type: functional
[44] = test system: Bacteroides caccae; experiment: Antimicrobial activity against Bacteroides caccae assessed as percent resistant isolates after 48 hrs by agar dilution method; type: functional; method in brief: as §3
[45] = test system: Parabacteroides distasonis; experiment: Antimicrobial activity against Bacteroides distasonis after 48 hrs by agar dilution method; type: functional; method in brief: as §2

`CCC[C@@H]1C[C@@H](C(=O)N[C@@H]([C@H]2O[C@H](SC)[C@H](O)[C@@H](O)[C@H]2O)[C@H](C)Cl)N(C)C1` [CLINDAMYCIN] showed an MIC50 [1] of at most 0.06 µg/mL, an MIC90 [1] of at most 0.06 µg/mL and an MIC50 [2] of 0.5 µg/mL (≈ 1.18 µM). For the same molecule, the MIC90 [2] was over 128 µg/mL, the MIC [3] was 0.06 µg/mL (≈ 0.141 µM) and the MIC50 [3] was 0.06 µg/mL (≈ 0.141 µM). It also gave an MIC90 [3] of over 128 µg/mL, an Activity [4] of 73% and an Activity [5] of 67%. The Activity [6] was 16%, the MIC [7] was 0.06 µg/mL (≈ 0.141 µM) and the MIC50 [7] was 0.06 µg/mL (≈ 0.141 µM). It also gave an MIC90 [7] of over 128 µg/mL, an Activity [8] of 60% and an Activity [9] of 15%. It also gave an MIC [10] of 0.06 µg/mL (≈ 0.141 µM), an MIC50 [10] of 0.06 µg/mL (≈ 0.141 µM) and an MIC90 [10] of over 128 µg/mL. For the same molecule, the Activity [11] was 8%, the Activity [12] was 50% and the MIC50 [13] was at most 0.06 µg/mL. The MIC90 [13] was 128 µg/mL (≈ 301 µM), the Activity [14] was 15% and the MIC [15] was 0.06 µg/mL (≈ 0.141 µM). It also gave an MIC50 [15] of 0.06 µg/mL (≈ 0.141 µM), an MIC90 [15] of over 128 µg/mL and an Activity [16] of 16%. For the same molecule, the Activity [17] was 13%, the Activity [18] was 85% and the MIC50 [19] was over 128 µg/mL. For the same molecule, the MIC90 [19] was over 128 µg/mL, the Activity [20] was 68% and the Activity [21] was 16%. The Activity [22] was 83%, the Activity [23] was 15% and the Activity [24] was 85%. The Activity [25] was 15%, the MIC50 [26] was 0.25 µg/mL (≈ 0.588 µM) and the MIC90 [26] was 64 µg/mL (≈ 151 µM). The MIC [27] was 0.06 µg/mL (≈ 0.141 µM), the Activity [28] was 68% and the Activity [29] was 50%. The Activity [30] was 15%, the Activity [31] was 85% and the MIC [32] was 0.06 µg/mL (≈ 0.141 µM). It also gave an MIC50 [32] of 0.06 µg/mL (≈ 0.141 µM), an MIC90 [32] of over 128 µg/mL and an Activity [33] of 40%. It also gave an Activity [34] of 67%, an Activity [35] of 68% and an MIC50 [36] of over 128 µg/mL. The MIC90 [36] was over 128 µg/mL, the MIC50 [37] was 0.125 µg/mL (≈ 0.294 µM) and the MIC90 [37] was 64 µg/mL (≈ 151 µM). It also gave an Activity [38] of 0%, an Activity [39] of 77% and an MIC50 [40] of 2 µg/mL (≈ 4.71 µM). For the same molecule, the MIC90 [40] was 128 µg/mL (≈ 301 µM), the MIC50 [41] was 0.125 µg/mL (≈ 0.294 µM) and the MIC90 [41] was 64 µg/mL (≈ 151 µM). The MIC [42] was 0.06 µg/mL (≈ 0.141 µM), the MIC50 [42] was 0.06 µg/mL (≈ 0.141 µM) and the MIC90 [42] was over 128 µg/mL. The Activity [43] was 8%, the Activity [44] was 68% and the MIC50 [45] was over 128 µg/mL. The MIC90 [45] was over 128 µg/mL.
